Measured values from ChEMBL document CHEMBL4229470, “Synthetic molecules for disruption of the MYC protein-protein interface” (Bioorg Med Chem, 2018).
Values after ≈ are worked out from the molar mass of the structure shown. Active and inactive are the calls of the source. The rule behind the calls is not given here.

What was measured:
[1] = Solubility in pH 6 MES buffer by dynamic light scattering assay; assay type: physicochemical
In short: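 Dynamic light scattering in MES, pH 6.0, with <0.1% DMSO.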

[2] = biological target: Myc proto-oncogene protein (Homo sapiens) (UniProt P01106); experiment: Binding affinity to His-tagged Myc (unknown origin) expressed in Escherichia coli BL21 at 10 uM by Bio-FET analysis relative to KJ-Pyr-9
In short: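 His-tagged MYC bHLH construct immobilized on a Bio-FET chip. Compounds at 10 μM in 3% DMSO in MES buffer; chip response at 10 μM normalized to a 10 μM reference ligand (saturating, maximal signal) run on each chip.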

[3] = biological target: T1, c-Myc/Max (Homo sapiens) (UniProt P01106+P61244); experiment: Binding affinity to His-tagged Myc/Max (unknown origin) expressed in Escherichia coli BL21 at 10 uM by Bio-FET analysis
In short: (§1)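 Bio-FET chip screening at 10 μM against monomeric MAX (mMAX), MYC-MAX and MAX-MAX dimers. Heterodimers stabilized by a disulfide through a C-terminal cysteine introduced into the MYC bHLH and MAX constructs.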

[4] = biological target: Protein max (Homo sapiens) (UniProt P61244); experiment: Binding affinity to His-tagged monomeric Max (unknown origin) expressed in Escherichia coli BL21 at 10 uM by Bio-FET analysis; in short: as §1
[5] = biological target: Protein max (Homo sapiens) (UniProt P61244); experiment: Binding affinity to His-tagged dimeric Max (unknown origin) expressed in Escherichia coli BL21 at 10 uM by Bio-FET analysis; in short: as §1
[6] = biological target: T1, c-Myc/Max (Homo sapiens); experiment: Inhibition of biotin-labeled EBOX dsDNA binding to Myc-Max (unknown origin) at 10 uM preincubated for 15 mins followed by test compound-protein mixture addition to biotin-labeled EBOX dsDNA immobilized chip measured over 2.5 mins by SPR analysis; assay type: protein-complex assay
In short: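 SPR. Disulfide-stabilized MYC-MAX dimer incubated with compound at 10 μM, then flowed over a DNA chip surface; sensorgram perturbation compared with vehicle control.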

[7] = tested on: dsDNA; experiment: Binding affinity to biotin-labeled EBOX dsDNA (unknown origin) at 10 uM measured over 2.5 mins by SPR analysis; assay type: nucleic-acid assay
In short: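 SPR check of compound alone flowed over the DNA surface, without protein.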

[8] = Drug metabolism in rat liver microsomes assessed as oxidized furan ion formation by measuring parent compound remaining at 5 uM after 3 mins by LC-MS analysis; assay type: ADME, microsome; conditions: 0.05 h
In short: (§2)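 Compounds incubated with rat liver microsomes at 37 °C for the indicated times; mass analysis monitoring the oxidized furan ion; recovery calculated from the AUC of the extracted ion.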

[9] = Drug metabolism in rat liver microsomes assessed as oxidized furan ion formation by measuring parent compound remaining at 5 uM after 7 mins by LC-MS analysis; assay type: ADME, microsome; in short: as §2
[10] = Drug metabolism in rat liver microsomes assessed as oxidized furan ion formation by measuring parent compound remaining at 5 uM after 15 mins by LC-MS analysis; assay type: ADME, microsome; conditions: 0.25 h; in short: as §2
[11] = Drug metabolism in rat liver microsomes assessed as oxidized furan ion formation by measuring parent compound remaining at 5 uM after 25 mins by LC-MS analysis; assay type: ADME, microsome; in short: as §2
[12] = Drug metabolism in rat liver microsomes assessed as oxidized furan ion formation by measuring parent compound remaining at 5 uM after 45 mins by LC-MS analysis; assay type: ADME, microsome; conditions: 0.75 h; in short: as §2
[13] = Terminal half life in C57Bl6 mouse at 10 mg/kg, iv by LC-MS analysis; assay type: ADME, organism-based; conditions: in vivo, read-out: beta t1/2 (converted)
In short: (§3)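 Pharmacokinetic parameters determined in C57Bl6 mice.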

[14] = AUC (0 to infinity) in C57Bl6 mouse at 10 mg/kg, iv by LC-MS analysis; assay type: ADME, organism-based; set-up: dose 10 mg/kg, route intravenous, time infinity; conditions: in vivo; in short: as §3
[15] = tested on: Mus musculus; experiment: AUMC (0 to infinity) in C57Bl6 mouse at 10 mg/kg, iv by LC-MS analysis; assay type: ADME, organism-based; conditions: in vivo; in short: as §3
[16] = MRT in C57Bl6 mouse at 10 mg/kg, iv by LC-MS analysis; assay type: ADME, organism-based; conditions: in vivo; in short: as §3
[17] = Volume of distribution at steady state in C57Bl6 mouse at 10 mg/kg, iv by LC-MS analysis; assay type: ADME, organism-based; conditions: in vivo; in short: as §3
[18] = Clearance in C57Bl6 mouse at 10 mg/kg, iv by LC-MS analysis; assay type: ADME, organism-based; conditions: in vivo; in short: as §3
[19] = Terminal half life in rat at 1 mg/kg, iv; assay type: ADME, organism-based; conditions: in vivo, read-out: beta t1/2 (converted)
[20] = AUC (0 to infinity) in rat at 1 mg/kg, iv; assay type: ADME, organism-based; set-up: dose 1 mg/kg, time infinity, route intravenous; conditions: in vivo
[21] = tested on: Rattus norvegicus; experiment: AUMC (0 to infinity) in rat at 1 mg/kg, iv; assay type: ADME, organism-based; conditions: in vivo
[22] = MRT in rat at 1 mg/kg, iv; assay type: ADME, organism-based; conditions: in vivo
[23] = Clearance in rat at 1 mg/kg, iv; assay type: ADME, organism-based; conditions: in vivo

Sequence of Myc proto-oncogene protein (Homo sapiens) (P01106 whole entry): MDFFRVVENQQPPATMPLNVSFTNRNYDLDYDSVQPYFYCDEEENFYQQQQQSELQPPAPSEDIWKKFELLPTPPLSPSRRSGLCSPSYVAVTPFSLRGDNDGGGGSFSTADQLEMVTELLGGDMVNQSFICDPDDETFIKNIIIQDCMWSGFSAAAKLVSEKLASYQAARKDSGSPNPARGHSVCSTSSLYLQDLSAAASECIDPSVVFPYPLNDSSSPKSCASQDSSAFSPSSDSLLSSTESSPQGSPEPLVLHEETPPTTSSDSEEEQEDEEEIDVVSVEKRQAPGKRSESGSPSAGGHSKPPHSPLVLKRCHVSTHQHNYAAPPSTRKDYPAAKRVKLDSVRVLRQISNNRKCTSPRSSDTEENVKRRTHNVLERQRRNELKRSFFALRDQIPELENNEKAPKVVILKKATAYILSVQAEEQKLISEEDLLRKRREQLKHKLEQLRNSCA
Sequence of Protein max (Homo sapiens) (P61244 whole entry): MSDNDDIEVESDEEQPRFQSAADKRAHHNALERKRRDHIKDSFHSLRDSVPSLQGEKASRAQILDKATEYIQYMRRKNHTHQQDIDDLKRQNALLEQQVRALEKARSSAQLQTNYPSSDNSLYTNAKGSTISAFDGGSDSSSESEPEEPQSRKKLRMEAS

SMILES | solubility [1] [µM] | Activity [2] [%] | Activity [3] | Activity [4] | Activity [5] | inhibition [6] | Activity [7] | further results
CS(=O)(=O)NC(=O)c1ccc(-c2cc(-c3ccc(C#N)cc3)nc(-c3ccco3)c2)cc1 | 32 (≈ 14.2 µg/mL) | 76 | inactive | inactive | inactive | Active | inactive | 
N#Cc1ccc(-c2cc(-c3ccc(-c4nnn[nH]4)cc3)cc(-c3ccco3)n2)cc1 | 18 (≈ 7.03 µg/mL) | 92 | inactive | inactive | inactive | Active | inactive | 
Cn1ccnc1-c1cc(-c2ccc(C(N)=O)cc2)cc(-c2ccc(C#N)cc2)n1 | 8 (≈ 3.04 µg/mL) | 41 | inactive | inactive | inactive | Active | inactive | 
N#Cc1ccc(-c2cc(-c3ccc(C(=O)NN)cc3)cc(-c3ccco3)n2)cc1 | 500 (≈ 190 µg/mL) | 0 | inactive | inactive | inactive | inactive | inactive | 
c1coc(-c2cc(-c3nccs3)cc(-c3ccc(-c4nccs4)cc3)n2)c1 | < 1 | 188 | inactive | inactive | inactive | Active | inactive | 
COc1ccc(-c2cc(-c3ccc(C(N)=O)cc3)nc(-c3ccccc3)n2)cc1 | < 1 | 0 | inactive | inactive | inactive | inactive | inactive | 
N#Cc1ccc(-c2cc(-c3ccc(C(N)=O)cc3)cc(-c3ccco3)n2)cc1 | 10 (≈ 3.65 µg/mL) | 106 | inactive | inactive | inactive | Active | inactive | 
NC(=O)c1ccc(-c2cc(-c3ccc(-c4nccs4)cc3)nc(-c3ccco3)c2)cc1 |  | 97 | inactive | inactive | inactive | Active | inactive | Stability [8]: 84.31%; Stability [9]: 80.8%; Stability [10]: 74.39%; Stability [11]: 67.5%; Stability [12]: 62.23%; AUC(0-inf) [14]: 44000 ng·h/mL; AUMC [15]: 190000 ng·h/mL; MRT [16]: 4.3 h; clearance [18]: 3.8 mL/min/kg

The next lines start with results.

solubility [1] [µM] | Activity [2] [%] | Activity [3] | Activity [4] | Activity [5] | inhibition [6] | Activity [7] | SMILES | further results
25 (≈ 9.84 µg/mL) | 0 | inactive | inactive | inactive | inactive | inactive | N#Cc1ccc(-c2cc(-c3ccc(C(N)=O)cc3)nc(-c3cc[n+]([O-])cc3)n2)cc1 | 
2 (≈ 0.787 µg/mL) | 0 | inactive | inactive | inactive | inactive | inactive | N#Cc1ccc(-c2cc(-c3ccc(C(N)=O)cc3)cc(-c3cccc(F)c3)n2)cc1 | 
250 (≈ 91.6 µg/mL) | 0 | inactive | inactive | inactive | inactive | inactive | N#Cc1ccc(-c2cc(-c3ccc(C(N)=O)cc3)cc(-c3cnco3)n2)cc1 | 
8 (≈ 2.93 µg/mL) | 66 | inactive | inactive | inactive | Active | inactive | N#Cc1ccc(-c2cc(-c3ccc(C(N)=O)cc3)nc(-c3ccco3)n2)cc1 | 
15 (≈ 6.11 µg/mL) | 154 | inactive | inactive | inactive | Active | inactive | NC(=O)c1ccc(-c2cc(-c3ccc(-c4cnco4)cc3)nc(-c3ccco3)c2)cc1 | 
8 (≈ 3.08 µg/mL) |  |  | inactive | inactive |  | inactive | NC(=O)c1ccc(-c2cc(-c3ccc([N+](=O)[O-])cc3)nc(-c3ccco3)c2)cc1 | Stability [8]: 49.69%; Stability [9]: 31.47%; Stability [10]: 25.88%; Stability [11]: 20.91%; Stability [12]: 22%; half-life [13]: 1 h; AUC(0-inf) [14]: 1450 ng·h/mL; AUMC [15]: 1360 ng·h/mL; MRT [16]: 0.94 h; Vd [17]: 6.44 L/kg; clearance [18]: 115 mL/min/kg; half-life [19]: 1.6 h; AUC(0-inf) [20]: 258 ng·h/mL; AUMC [21]: 427 ng·h/mL; MRT [22]: 1.7 h; clearance [23]: 65 mL/min/kg
32 (≈ 12.2 µg/mL) | 55 | inactive | inactive | inactive | Active | inactive | Cn1nncc1-c1cc(-c2ccc(C(N)=O)cc2)cc(-c2ccc(C#N)cc2)n1 | 
64 (≈ 24.5 µg/mL) | 79 | inactive | inactive | inactive | Active | inactive | N#Cc1ccc(-c2cc(-c3ccc(C(N)=O)cc3)cc(-c3cncs3)n2)cc1 | 
25 (≈ 9.49 µg/mL) | 3.2 | inactive | inactive | inactive | Active | inactive | CNC(=O)c1ccc(-c2cc(-c3ccc(C#N)cc3)nc(-c3ccco3)c2)cc1 | 
